In ChEMBL document CHEMBL3351252, “Design, synthesis, and structure-activity relationship studies of a series of [4-(4-carboxamidobutyl)]-1-arylpiperazines: insights into structural features contributing to dopamine D3 versus D2 receptor subtype selectivity” (J Med Chem, 2014):
Active and inactive are the calls of the source. No cut-off for these calls is given here.

organism: Homo sapiens; experiment: Selectivity index, ratio of IC50 for human D2LR to IC50 for human D3R by beta-galactosidase based beta-arrestin recruitment assay; settings: not given

Ratio IC50 | Structure (SMILES)
93 | CC(C)(C)c1nc(N2CCN(CCCCNC(=O)c3cn4cccnc4n3)CC2)cc(C(F)(F)F)n1
35 | CC(C)(C)c1nc(N2CCN(CCCCNC(=O)c3nc4ccccc4[nH]3)CC2)cc(C(F)(F)F)n1
455 | O=C(NCCCCN1CCN(c2cccc(Cl)c2Cl)CC1)c1cn2ccccc2n1
75 | CC(C)(C)c1nc(N2CCN(CCCCNC(=O)c3cc4ccccc4[nH]3)CC2)cc(C(F)(F)F)n1
0.6 | O=C(NCCCCN1CCN(c2ncnc3ccccc23)CC1)c1cn2ccccc2n1

Structure (SMILES) | Ratio IC50
CN(C)Cc1cccc2nc(C(=O)NCCCCN3CCN(c4cc(C(F)(F)F)nc(C(C)(C)C)n4)CC3)cn12 | 9.7

organism: Homo sapiens; experiment: Selectivity index, ratio of Ki for human D2LR to Ki or human D3R; settings: not given

Ratio Ki | Structure (SMILES)
36 | CC(C)(C)c1nc(N2CCN(CCCCNC(=O)c3cn4cccnc4n3)CC2)cc(C(F)(F)F)n1
78 | CC(C)(C)c1nc(N2CCN(CCCCNC(=O)c3nc4ccccc4[nH]3)CC2)cc(C(F)(F)F)n1
40 | O=C(NCCCCN1CCN(c2cccc(Cl)c2Cl)CC1)c1cn2ccccc2n1
83 | CC(C)(C)c1nc(N2CCN(CCCCNC(=O)c3cc4ccccc4[nH]3)CC2)cc(C(F)(F)F)n1
4.5 | O=C(NCCCCN1CCN(c2ncnc3ccccc23)CC1)c1cn2ccccc2n1

Structure (SMILES) | Ratio Ki
CN(C)Cc1cccc2nc(C(=O)NCCCCN3CCN(c4cc(C(F)(F)F)nc(C(C)(C)C)n4)CC3)cn12 | 11

target: D(3) dopamine receptor (Homo sapiens, UniProt P35462, E90A); experiment: Displacement of [125I]IABN from human D3R E90A mutant expressed in HEK293 cell membranes by gamma counting method; settings: not given
How it was run: (§1)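 Membranes from HEK 293 cells stably expressing receptor, prepared in 50 mM Tris-HCl pH 7.4/10 mM EDTA/150 mM NaCl and stored at −80 °C. […] Nonspecific binding defined with 2 μM (+)-butaclamol. Filtered, gamma counted. IC50 from single-site nonlinear regression, converted to Ki.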

Chain of D(3) dopamine receptor (Homo sapiens, UniProt P35462, E90A) (P35462 as listed by the source E90A): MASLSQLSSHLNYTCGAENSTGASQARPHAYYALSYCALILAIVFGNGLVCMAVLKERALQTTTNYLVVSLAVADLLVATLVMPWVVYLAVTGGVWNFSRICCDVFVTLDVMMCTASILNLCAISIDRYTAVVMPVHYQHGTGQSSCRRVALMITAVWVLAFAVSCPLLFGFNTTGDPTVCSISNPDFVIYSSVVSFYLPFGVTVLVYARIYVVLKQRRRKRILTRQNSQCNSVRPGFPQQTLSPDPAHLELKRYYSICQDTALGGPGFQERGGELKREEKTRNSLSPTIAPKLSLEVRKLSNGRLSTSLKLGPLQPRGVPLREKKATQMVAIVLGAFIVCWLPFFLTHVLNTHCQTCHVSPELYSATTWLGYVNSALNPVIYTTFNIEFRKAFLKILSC

Structure (SMILES) | Ki [nM]
CN(C)Cc1cccc2nc(C(=O)NCCCCN3CCN(c4cc(C(F)(F)F)nc(C(C)(C)C)n4)CC3)cn12 | 12

target: T1, D(2) dopamine receptor (Homo sapiens, UniProt P14416); experiment: Inverse agonist activity at human D2LR expressed in CHO-K1 cells assessed as inhibition of basal activity by beta-galactosidase based beta-arrestin recruitment assay; type: cell-based; settings: not given
How it was run: (§2)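 CHO-K1 cells expressing human D2L receptor, β-arrestin/β-galactosidase fragment-complementation assay. Cells plated 2500/well and grown 48 h at 37 °C. Test compounds given at 11 half-log points from 5 μM, 120 min at 37 °C. Detection reagent added and chemiluminescence read. Results given as % stimulation or inhibition of basal luminescence. Compounds counterscreened for β-gal inhibition.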

T1 sequence (P14416 whole entry, the tested form may be a part): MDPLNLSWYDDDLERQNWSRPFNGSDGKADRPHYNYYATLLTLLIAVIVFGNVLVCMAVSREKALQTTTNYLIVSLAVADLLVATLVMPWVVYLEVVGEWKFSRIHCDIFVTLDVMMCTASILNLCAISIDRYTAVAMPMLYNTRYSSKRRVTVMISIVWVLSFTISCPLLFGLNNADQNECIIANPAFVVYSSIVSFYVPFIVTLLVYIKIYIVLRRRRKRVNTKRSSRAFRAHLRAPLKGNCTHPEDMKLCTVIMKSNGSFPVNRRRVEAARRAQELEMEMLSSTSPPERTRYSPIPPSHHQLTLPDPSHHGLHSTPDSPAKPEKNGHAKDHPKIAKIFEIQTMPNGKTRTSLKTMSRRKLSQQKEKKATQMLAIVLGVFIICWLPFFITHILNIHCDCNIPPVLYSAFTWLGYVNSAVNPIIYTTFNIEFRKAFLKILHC

inhibition | Structure (SMILES)
inactive | CC(C)(C)c1nc(N2CCN(CCCCNC(=O)c3cn4cccnc4n3)CC2)cc(C(F)(F)F)n1
inactive | CC(C)(C)c1nc(N2CCN(CCCCNC(=O)c3nc4ccccc4[nH]3)CC2)cc(C(F)(F)F)n1
inactive | O=C(NCCCCN1CCN(c2cccc(Cl)c2Cl)CC1)c1cn2ccccc2n1
inactive | CC(C)(C)c1nc(N2CCN(CCCCNC(=O)c3cc4ccccc4[nH]3)CC2)cc(C(F)(F)F)n1
inactive | O=C(NCCCCN1CCN(c2ncnc3ccccc23)CC1)c1cn2ccccc2n1

Structure (SMILES) | inhibition
CN(C)Cc1cccc2nc(C(=O)NCCCCN3CCN(c4cc(C(F)(F)F)nc(C(C)(C)C)n4)CC3)cn12 | inactive

target: T1, D(2) dopamine receptor; experiment: Agonist activity at human D2LR expressed in CHO-K1 cells assessed as stimulation of basal activity by beta-galactosidase based beta-arrestin recruitment assay; type: cell-based; settings: not given; how it was run: as §2

Activity | Structure (SMILES)
inactive | CC(C)(C)c1nc(N2CCN(CCCCNC(=O)c3cn4cccnc4n3)CC2)cc(C(F)(F)F)n1
inactive | CC(C)(C)c1nc(N2CCN(CCCCNC(=O)c3nc4ccccc4[nH]3)CC2)cc(C(F)(F)F)n1
inactive | O=C(NCCCCN1CCN(c2cccc(Cl)c2Cl)CC1)c1cn2ccccc2n1
inactive | CC(C)(C)c1nc(N2CCN(CCCCNC(=O)c3cc4ccccc4[nH]3)CC2)cc(C(F)(F)F)n1
inactive | O=C(NCCCCN1CCN(c2ncnc3ccccc23)CC1)c1cn2ccccc2n1

Structure (SMILES) | Activity
CN(C)Cc1cccc2nc(C(=O)NCCCCN3CCN(c4cc(C(F)(F)F)nc(C(C)(C)C)n4)CC3)cn12 | inactive

target: D(3) dopamine receptor (Homo sapiens, UniProt P35462, E90Q); experiment: Displacement of [125I]IABN from human D3R E90Q mutant expressed in HEK293 cell membranes by gamma counting method; settings: not given; how it was run: as §1
Sequence (P35462 as listed by the source E90Q): as the sequence (P35462 as listed by the source E90A) above, with A90Q counted along it

Structure (SMILES) | Ki [nM]
CN(C)Cc1cccc2nc(C(=O)NCCCCN3CCN(c4cc(C(F)(F)F)nc(C(C)(C)C)n4)CC3)cn12 | 12

target: T1, D(2) dopamine receptor; experiment: Displacement of [125I]IABN from chimeric human D2 receptor possessing extracellular loop II of D3 receptor expressed in HEK293 cell membranes by gamma counting method; settings: not given

Structure (SMILES) | Ki [nM]
CN(C)Cc1cccc2nc(C(=O)NCCCCN3CCN(c4cc(C(F)(F)F)nc(C(C)(C)C)n4)CC3)cn12 | 176

target: T1, D(2) dopamine receptor; experiment: Displacement of [125I]IABN from wild type human D2R expressed in HEK293 cell membranes by gamma counting method; settings: not given

Structure (SMILES) | Ki [nM]
CN(C)Cc1cccc2nc(C(=O)NCCCCN3CCN(c4cc(C(F)(F)F)nc(C(C)(C)C)n4)CC3)cn12 | 245

target: T1, D(2) dopamine receptor; experiment: Agonist activity at human D2R expressed in CHO cells assessed as stimulation of mitogenesis at 10 uM after 24 hrs by [3H]thymidine uptake assay relative to quinpirole; type: cell-based; settings: not given
How it was run: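 CHOp-D2 cells grown 48–72 h, then serum-starved 24 h. Exposed to 10 μM compound in serum-free α-MEM for 24 h at 37 °C. Pulsed 2 h with 0.25 μCi [3H]thymidine, trypsinized, filtered and counted. Stimulation expressed relative to maximal quinpirole. Two independent experiments.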

Activity [%] | Structure (SMILES)
< 1 | CC(C)(C)c1nc(N2CCN(CCCCNC(=O)c3cn4cccnc4n3)CC2)cc(C(F)(F)F)n1
< 20 | CC(C)(C)c1nc(N2CCN(CCCCNC(=O)c3nc4ccccc4[nH]3)CC2)cc(C(F)(F)F)n1
< 20 | O=C(NCCCCN1CCN(c2cccc(Cl)c2Cl)CC1)c1cn2ccccc2n1

target: T1, D(2) dopamine receptor; experiment: Antagonist activity against human D2LR expressed in CHOK1 cells assessed as inhibition of pergolide-induced beta-arrestin translocation by beta-galactosidase based beta-arrestin recruitment assay; type: cell-based, CHO-K1; settings: not given

IC50 [nM] | Structure (SMILES)
37 | CC(C)(C)c1nc(N2CCN(CCCCNC(=O)c3cn4cccnc4n3)CC2)cc(C(F)(F)F)n1
301 | CC(C)(C)c1nc(N2CCN(CCCCNC(=O)c3nc4ccccc4[nH]3)CC2)cc(C(F)(F)F)n1
91 | O=C(NCCCCN1CCN(c2cccc(Cl)c2Cl)CC1)c1cn2ccccc2n1
418 | CC(C)(C)c1nc(N2CCN(CCCCNC(=O)c3cc4ccccc4[nH]3)CC2)cc(C(F)(F)F)n1
248 | O=C(NCCCCN1CCN(c2ncnc3ccccc23)CC1)c1cn2ccccc2n1

target: T1, D(2) dopamine receptor; experiment: Antagonist activity against human D2R expressed in CHO cells assessed as inhibition of quinpirole-induced mitogenesis after 24 hrs by [3H]thymidine uptake assay; type: cell-based; settings: not given
How it was run: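 Serum-starved CHOp-D2 or CHOp-D3 cells given serial dilutions of test compound plus quinpirole (30 nM final). Incubated at 37 °C for 24 h (D2) or 16 h (D3). Then 2 h [3H]thymidine pulse, filtration and counting.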

IC50 [nM] | Structure (SMILES)
490 | CC(C)(C)c1nc(N2CCN(CCCCNC(=O)c3nc4ccccc4[nH]3)CC2)cc(C(F)(F)F)n1
55 | O=C(NCCCCN1CCN(c2cccc(Cl)c2Cl)CC1)c1cn2ccccc2n1

target: D(3) dopamine receptor (Homo sapiens, UniProt P35462, S182I); experiment: Displacement of [125I]IABN from human D3R S182I mutant expressed in HEK293 cell membranes by gamma counting method; settings: not given; how it was run: as §1
Sequence (P35462 as listed by the source S182I): as the sequence (P35462 as listed by the source E90A) above, with A90E, S182I counted along it

Structure (SMILES) | Ki [nM]
CN(C)Cc1cccc2nc(C(=O)NCCCCN3CCN(c4cc(C(F)(F)F)nc(C(C)(C)C)n4)CC3)cn12 | 24

target: T2, D(3) dopamine receptor (Homo sapiens, UniProt P35462); experiment: Displacement of [125I]IABN from wild type human D3R expressed in HEK293 cell membranes by gamma counting method; settings: not given; how it was run: as §1
T2 sequence (P35462 whole entry): as the sequence (P35462 as listed by the source E90A) above, with S9G, A90E counted along it

Structure (SMILES) | Ki [nM]
CN(C)Cc1cccc2nc(C(=O)NCCCCN3CCN(c4cc(C(F)(F)F)nc(C(C)(C)C)n4)CC3)cn12 | 16

target: T1, D(2) dopamine receptor; experiment: Displacement of [125I]IABN from human D2LR expressed in HEK293 cell membranes by gamma counting method; settings: not given

Ki [nM] | Structure (SMILES)
336 | CC(C)(C)c1nc(N2CCN(CCCCNC(=O)c3nc4ccccc4[nH]3)CC2)cc(C(F)(F)F)n1
12 | O=C(NCCCCN1CCN(c2cccc(Cl)c2Cl)CC1)c1cn2ccccc2n1
913 | CC(C)(C)c1nc(N2CCN(CCCCNC(=O)c3cc4ccccc4[nH]3)CC2)cc(C(F)(F)F)n1

target: T2, D(3) dopamine receptor; experiment: Antagonist activity against D3R in human U2OS cells assessed as inhibition of (+)-PD128907-induced beta-arrestin translocation by beta-galactosidase based beta-arrestin recruitment assay; type: cell-based; settings: not given

IC50 [nM] | Structure (SMILES)
0.4 | CC(C)(C)c1nc(N2CCN(CCCCNC(=O)c3cn4cccnc4n3)CC2)cc(C(F)(F)F)n1
8.5 | CC(C)(C)c1nc(N2CCN(CCCCNC(=O)c3nc4ccccc4[nH]3)CC2)cc(C(F)(F)F)n1
0.2 | O=C(NCCCCN1CCN(c2cccc(Cl)c2Cl)CC1)c1cn2ccccc2n1
5.6 | CC(C)(C)c1nc(N2CCN(CCCCNC(=O)c3cc4ccccc4[nH]3)CC2)cc(C(F)(F)F)n1
409 | O=C(NCCCCN1CCN(c2ncnc3ccccc23)CC1)c1cn2ccccc2n1

target: T2, D(3) dopamine receptor; settings: CHO, 1 uM

inhibition [%] | Structure (SMILES)
< 30 | O=C(NCCCCN1CCN(c2cccc(Cl)c2Cl)CC1)c1cn2ccccc2n1

target: T2, D(3) dopamine receptor; experiment: Displacement of [125I]IABN from human D3R expressed in HEK293 cell membranes by gamma counting method; settings: not given

Ki [nM] | Structure (SMILES)
4.3 | CC(C)(C)c1nc(N2CCN(CCCCNC(=O)c3nc4ccccc4[nH]3)CC2)cc(C(F)(F)F)n1
0.3 | O=C(NCCCCN1CCN(c2cccc(Cl)c2Cl)CC1)c1cn2ccccc2n1
11 | CC(C)(C)c1nc(N2CCN(CCCCNC(=O)c3cc4ccccc4[nH]3)CC2)cc(C(F)(F)F)n1

target: T1, D(2) dopamine receptor; settings: CHO, 1 uM

inhibition [%] | Structure (SMILES)
< 30 | O=C(NCCCCN1CCN(c2cccc(Cl)c2Cl)CC1)c1cn2ccccc2n1

target: T1, D(2) dopamine receptor; experiment: Agonist activity against human D2R expressed in HEK293 cells assessed as inhibition of forskolin-induced adenyl cyclase activity at 10 times Ki relative to quinpirole; type: functional, cell-based; settings: not given
How it was run: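 Whole HEK 293 cells expressing human D2R, prelabelled with [2,8-3H]adenine for 75 min at 37 °C, then given 0.1 mM IBMX. […] Stopped with TCA. [3H]cAMP separated on Dowex/alumina. Inhibition normalized to 1 μM quinpirole. Mean ± SEM of ≥3 experiments.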

inhibition [%] | Structure (SMILES)
9.2 | CC(C)(C)c1nc(N2CCN(CCCCNC(=O)c3cn4cccnc4n3)CC2)cc(C(F)(F)F)n1
5.6 | CC(C)(C)c1nc(N2CCN(CCCCNC(=O)c3nc4ccccc4[nH]3)CC2)cc(C(F)(F)F)n1
45 | O=C(NCCCCN1CCN(c2cccc(Cl)c2Cl)CC1)c1cn2ccccc2n1
19 | O=C(NCCCCN1CCN(c2ncnc3ccccc23)CC1)c1cn2ccccc2n1

target: T2, D(3) dopamine receptor; experiment: Displacement of [125I]IABN from chimeric human D3 receptor possessing extracellular loop II of D2 receptor expressed in HEK293 cell membranes by gamma counting method; settings: not given; how it was run: as §1

Structure (SMILES) | Ki [nM]
CN(C)Cc1cccc2nc(C(=O)NCCCCN3CCN(c4cc(C(F)(F)F)nc(C(C)(C)C)n4)CC3)cn12 | 44
